High-throughput results deposited in PubChem by Sanford-Burnham Center for Chemical Genomics.
Most compounds without a hit are left out; they make up all but 2.5% or so of the library.
SENP1 FRET inh – inhibitors of human SENP1 SUMO protease catalytic domain; recombinant SENP1 catalytic domain, CyPet-SUMO1-YPet FRET cleavage; AID 624204; 360,000 tested, 0.21% active; inhibition, % at 10 µM;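 active means inhibition at least 30% at 10 µM, raw YFP signal under a set limit, fluorescence ratio 0.5 to 1.5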
Target sequence (Q9P0U3 419-644 limits assumed): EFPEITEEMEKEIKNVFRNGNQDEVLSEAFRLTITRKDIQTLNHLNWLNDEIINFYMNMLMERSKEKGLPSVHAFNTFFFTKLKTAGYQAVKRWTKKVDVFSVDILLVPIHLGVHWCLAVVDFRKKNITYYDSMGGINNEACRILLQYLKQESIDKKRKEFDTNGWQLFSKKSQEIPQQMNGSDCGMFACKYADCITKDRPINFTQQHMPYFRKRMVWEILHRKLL
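material = recombinant human SENP1 catalytic domain, His6-tagged | quantity = 20 pM enzyme | reagent = 25 nM SUMO1 FRET substrate | compound dosing = 10 µM single point, 0.5% DMSO | timing = 50 min enzyme reaction, room temperature, light-protected | detection = FRET, CFP and YFP emission | control set = no-enzyme low, enzyme-DMSO high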
SENP6 inh – inhibitors of human SENP6 protease; AID 2599; Recombinant SENP6 catalytic domain, aminoluciferin luminescence; inhibition, % at 10 µM; Q9GZR1; 330,000 tested, 1.8% active;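 active means inhibition above about 50% at the single tested dose, limit read from the data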
SENP7 inh – SENP7 protease inhibition | recombinant SENP7, Z-RLRGG-aminoluciferin luminescence, 40 min | AID 434973 | inhibition, % at 5 µM | Q9BQF6 | 330,000 tested, 1.5% active;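 active means inhibition above about 50% at the single test dose, limit read from the data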
SENP8 block-1 – blocks the human protease SENP8; inhibition, % at 10 µM; 330,000 tested, 1.2% active; AID 2540; purified SENP8, Z-RLRGG-aminoluciferin cleavage, luminescence; in the data active means inhibition above about 50%
Target sequence (Q96LD8 whole entry, looked up): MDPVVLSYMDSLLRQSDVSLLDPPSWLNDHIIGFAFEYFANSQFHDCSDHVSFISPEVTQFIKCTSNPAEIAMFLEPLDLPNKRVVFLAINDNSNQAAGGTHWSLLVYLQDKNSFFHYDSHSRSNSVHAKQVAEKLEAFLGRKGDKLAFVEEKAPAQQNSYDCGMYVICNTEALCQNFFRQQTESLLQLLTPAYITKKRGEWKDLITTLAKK
SENP8 block-2 – SENP8 (human) protease inhibition | Q96LD8 | recombinant SENP8, Nedd8 substrate fluorescence | inhibition, % at 20 µM | 360,000 tested, 0.64% active | AID 602440; in the data active means inhibition mostly above about 40%, no sharp cut-off; inactive means mostly below about 27%
SENP8 confirm – human SENP8 inhibition, confirmed | shares compounds with SENP7 inh | Recombinant SENP8, Z-RLRGG-aminoluciferin luminescence, 60 min | inhibition, % at 12.5 µM | 6,200 tested, 40% active;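 active means mean inhibition across replicates above about 50%, limit read from the data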
SENP6 confirm – confirmation of human SENP6 protease inhibitors | inhibition, % at 12.5 µM | 6,200 tested, 58% active | AID 488915 | shares compounds with SENP7 inh | recombinant SENP6, Z-RLRGG-aminoluciferin luminescence
SENP7 conf – human SENP7 inhibition, confirmed; recombinant SENP7, Z-RLRGG-aminoluciferin luminescence, 40 min; 6,200 tested, 69% active; inhibition, % at 12.5 µM; shares compounds with SENP7 inh
Casp3 SENP sel – caspase-3 inhibition (SENP selectivity assay); 6,200 tested, 60% active; inhibition, % at 12.5 µM; purified caspase-3, Z-DEVD-aminoluciferin luminescence, 60 min; shares compounds with SENP7 inh;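 active means mean inhibition above about 50%, limit read from the data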
Target sequence (P42574 28-227 limits assumed): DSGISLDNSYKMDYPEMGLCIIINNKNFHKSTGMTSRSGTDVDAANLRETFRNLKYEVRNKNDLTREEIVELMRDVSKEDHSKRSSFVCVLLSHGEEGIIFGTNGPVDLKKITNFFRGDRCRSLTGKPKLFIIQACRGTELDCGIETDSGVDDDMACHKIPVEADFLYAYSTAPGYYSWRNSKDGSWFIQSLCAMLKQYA
SENP luc ctr – interferes with luciferase luminescence in SENP counter-screen | Pre-incubated SENP8/Z-RLRGG-aminoluciferin, luciferase luminescence interference | shares compounds with SENP7 inh | 6,200 tested, 39% active | inhibition, % at 12.5 µM;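 active means mean inhibition above about 50% when retested at one dose, limit read from the data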
Of the large screens only hits and unclear results are named; the others gave an inactive call (follow-up assays come after a bar, where shown).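 How the source made its calls, unless noted: active means mean inhibition above about 50% in the one-dose retest (limit read from the data); inactive means the rest.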

Cc1ccc(C2=Nc3ccccc3N=C(C(Cl)Cl)C2)cc1	SENP6 inh 84, SENP7 inh 58, SENP8 block-1 69 | SENP8 confirm inactive | SENP6 confirm inactive | SENP7 conf 72 | Casp3 SENP sel 86 | SENP luc ctr 80
CC(C)Nc1nc(Cl)nc(Nc2ccccc2)n1	none
CCC(C(=O)N/N=C(\C)c1cccnc1)c1ccccc1 (stereo not drawn)	none
Cc1ccc(OCc2nc(-c3cccs3)no2)c([N+](=O)[O-])c1	SENP7 inh 52.7 | SENP8 confirm 66.5 | SENP6 confirm 65.4 | SENP7 conf 80.1 | Casp3 SENP sel inactive | SENP luc ctr inactive
COc1ccccc1OCc1nc2ccccc2[nH]1	none
Fc1ccc(Cn2ccc(-c3cnc(-c4ccccc4)s3)n2)cc1	none
CCOC(=O)Cc1csc(N/N=C\c2ccccc2OC)n1	SENP6 inh 67.7 | SENP8 confirm 57.5 | SENP6 confirm 53.9 | SENP7 conf 79.4 | Casp3 SENP sel inactive | SENP luc ctr 54.8
O=C(O)c1ccc(-c2noc(-c3cccc(F)c3)n2)cc1	SENP6 inh 97.2, SENP7 inh 95.8, SENP8 block-1 95.1 | SENP8 confirm 98.1 | SENP6 confirm 98.6 | SENP7 conf 101.3 | Casp3 SENP sel 97.2 | SENP luc ctr 95.0
Oc1ccc(-c2nc3ncccn3c2Nc2ccc3c(c2)OCO3)cc1	SENP6 inh 86, SENP7 inh 93 | SENP8 confirm inactive | SENP6 confirm inactive | SENP7 conf inactive | Casp3 SENP sel inactive | SENP luc ctr inactive
Cc1ccc(NC(=O)NC(=O)CSc2nnc(-c3ccc(Cl)cc3Cl)n2N)c(C)c1	SENP6 inh 63, SENP7 inh 59 | SENP8 confirm 56 | SENP6 confirm 56 | SENP7 conf 83 | Casp3 SENP sel inactive | SENP luc ctr 72
Cc1ccc(C(=O)C(C)OC(=O)c2n[nH]c(=O)c3ccccc23)cc1 (stereo not drawn)	none
Cc1cccc(C(C)C)c1NC(=O)C(C)OC(=O)Cc1n[nH]c(=O)c2ccccc12 (stereo not drawn)	none
Cc1cccc(NC(=O)NC(=O)c2ccccc2)n1	SENP7 inh 54 | SENP8 confirm inactive | SENP6 confirm inactive | SENP7 conf inactive | Casp3 SENP sel inactive | SENP luc ctr inactive
CC(=O)Nc1ccc(N/C=C/C(=O)c2ccc(Cl)cc2)cc1	none
CC(=O)Nc1cccc(OCC(=O)Nc2sccc2C(N)=O)c1	SENP6 inh 68, SENP7 inh 67 | SENP8 confirm inactive | SENP6 confirm inactive | SENP7 conf 86 | Casp3 SENP sel 73 | SENP luc ctr inactive
Cc1ccc(SCc2cn3c(C)csc3n2)cc1	SENP6 inh 83.9, SENP7 inh 85.3, SENP8 block-1 75.1 | SENP8 confirm 80.3 | SENP6 confirm 80.2 | SENP7 conf 95.8 | Casp3 SENP sel 85.9 | SENP luc ctr 86.4
CN(C)c1ccc(N/C=C/C(=O)c2ccccc2)cc1	SENP6 inh 96.0, SENP7 inh 102.1, SENP8 block-1 95.2 | SENP8 confirm 69.9 | SENP6 confirm 94.1 | SENP7 conf 100.5 | Casp3 SENP sel 96.6 | SENP luc ctr inactive
O=C(O/N=C1/CCSc2ccccc21)c1ccccc1	SENP6 inh 89, SENP7 inh 74, SENP8 block-1 79 | SENP8 confirm 90 | SENP6 confirm 89 | SENP7 conf 98 | Casp3 SENP sel 79 | SENP luc ctr 75
O=C1C(Cl)=C(N2CCC(C(=O)O)CC2)C(=O)c2ccccc21	SENP6 inh 63.3 | SENP8 confirm 56.2 | SENP6 confirm 71.0 | SENP7 conf inactive | Casp3 SENP sel inactive | SENP luc ctr inactive
Cc1ccc(/C=N/NC(=O)c2nn(C)cc2Cl)cc1	none
CN(C)S(=O)(=O)c1ccc(NC(=O)/C=C/c2ccccc2Cl)cc1	none
O=C(Nc1ccccc1)Nc1ccc2c(c1)CCC2	SENP6 inh 84, SENP7 inh 80, SENP8 block-1 62 | SENP8 confirm inactive | SENP6 confirm 57 | SENP7 conf 91 | Casp3 SENP sel 60 | SENP luc ctr 81
CCOC(=O)c1ccc(OCC(=O)c2ccc(O)cc2O)cc1	SENP6 inh 55.1 | SENP8 confirm inactive | SENP6 confirm inactive | SENP7 conf 64.4 | Casp3 SENP sel 65.7 | SENP luc ctr inactive
COc1ccc(OC)cc1	none
COc1ccc(C(=O)N/N=C/c2ccc(OC)c(COc3ccc(F)cc3)c2)cc1	none
COc1ccc(-c2cc(O)cc(O)c2)cc1	SENP6 inh 70, SENP7 inh 60 | SENP8 confirm inactive | SENP6 confirm inactive | SENP7 conf 60 | Casp3 SENP sel inactive | SENP luc ctr inactive
CCN(CC(=O)Nc1ccc2c(c1)OCCO2)C(=O)CC(NC(C)=O)c1ccccc1 (stereo not drawn)	none
CCOc1ccc2oc(C(=O)Nc3ccc4c(c3)OCO4)c(C)c2c1	SENP6 inh 73, SENP7 inh 62, SENP8 block-1 65 | SENP8 confirm 63 | SENP6 confirm inactive | SENP7 conf 86 | Casp3 SENP sel 53 | SENP luc ctr inactive
Oc1ccccc1C1NN=C(c2ccccc2)S1 (stereo not drawn)	SENP6 inh 86, SENP7 inh 95, SENP8 block-1 61 | SENP8 confirm inactive | SENP6 confirm 79 | SENP7 conf 70 | Casp3 SENP sel 65 | SENP luc ctr inactive
CCCc1cc(=O)[nH]c(SCC(=O)Nc2cccc(S(=O)(=O)N3CCCCC3)c2)n1	none
O=C(/C=C/c1cccs1)Nc1ccncc1	none
O=C(C(=NNc1ccccc1)C(=S)Nc1ccccc1)c1ccccc1	none (no result: SENP6 inh, SENP7 inh, SENP8 block-1)
Cc1cccc(/C(N)=N/OC(=O)c2cccs2)c1	SENP6 inh 88.2, SENP7 inh 97.0, SENP8 block-1 91.2 | SENP8 confirm 95.4 | SENP6 confirm 96.0 | SENP7 conf 100.8 | Casp3 SENP sel 97.1 | SENP luc ctr 95.6
O=C(/C=C/Nc1ccccc1)c1ccc(Cl)cc1Cl	SENP7 inh 86.5, SENP8 block-1 82.6 | SENP8 confirm 88.8 | SENP6 confirm 91.8 | SENP7 conf 98.4 | Casp3 SENP sel 82.3 | SENP luc ctr 64.0
c1ccc(-c2noc(-c3ccco3)n2)nc1	SENP6 inh 74, SENP7 inh 73 | SENP8 confirm 65 | SENP6 confirm 68 | SENP7 conf 92 | Casp3 SENP sel 92 | SENP luc ctr 70
